{"data": "Assay results collected from several papers", "target": "Cytochrome P450 1A2 (CYP1A2, Homo sapiens, UniProt P05177)", "note": "Compare with care: the assays were run in different laboratories."}
{"Structure (SMILES)": "N=C(N)N1CC=C(c2coc(C(=O)Nc3ccc(C4=CCN(C(=N)N)CC4)c(F)c3)c2)CC1", "assay": "enzyme activity, inhibitor", "system": "liver microsomes", "setting": "10 µM", "endpoint": "inhibition", "result": "0%"}
{"Structure (SMILES)": "COc1ccc(CNC(=O)c2ccc(CNCc3cnc4nc(N)nc(N)c4n3)cc2)cc1OC", "assay": "enzyme activity, inhibitor, luciferase", "setting": "10 µM", "endpoint": "inhibition", "result": "-18.2%"}
{"Structure (SMILES)": "CC(=O)N1CCN(c2ccc(OCC3COC(Cn4ccnc4)(c4ccc(Cl)cc4Cl)O3)cc2)CC1 (stereo not drawn)", "assay": "enzyme activity, inhibitor", "system": "human, liver microsomes", "setting": "1 µM", "endpoint": "inhibition", "result": "-6%"}
{"Structure (SMILES)": "Cc1ccc(C(=O)N2CCOC[C@H]2Cc2cccc(-n3nccn3)c2)c(-n2nccn2)c1", "assay": "enzyme activity, inhibitor", "system": "human, liver microsomes", "setting": "100 µM", "endpoint": "inhibition", "result": "23%"}
{"Structure (SMILES)": "CCc1cc(/C(C)=N/OCc2ccc(C3CCCCC3)c(C(F)(F)F)c2)ccc1CN1CC(C(=O)O)C1", "assay": "enzyme activity, inhibitor", "system": "human, liver microsomes", "setting": "200 µM, 20 min", "endpoint": "inhibition", "result": "-193%"}
{"Structure (SMILES)": "COc1ccc(CNC(=O)c2ccc(CNCc3cnc4nc(N)nc(N)c4n3)cc2)cc1", "assay": "enzyme activity, inhibitor, luciferase", "setting": "10 µM", "endpoint": "inhibition", "result": "-18.9%"}
{"Structure (SMILES)": "C=C[C@H]1C[N@@]2CC[C@H]1C[C@@H]2[C@@H](O)c1ccnc2ccc(OC)cc12", "assay": "enzyme activity, inhibitor", "system": "human, liver microsomes", "setting": "10 µM", "endpoint": "inhibition", "result": "-5%"}
{"Structure (SMILES)": "O=C(Nc1c2c(cc3c1CCC3)CCC2)NS(=O)(=O)/C=C/c1nccs1", "assay": "enzyme activity, inhibitor", "system": "human, liver microsomes", "setting": "10 µM, pH 7.4", "endpoint": "inhibition", "result": "9.5%"}
{"Structure (SMILES)": "CON=C(N)c1ccc(-c2ccc(-c3ccc(C(N)=NOC)cc3)o2)cc1", "assay": "enzyme activity, substrate", "endpoint": "Km", "result": "0.4 µM"}
{"Structure (SMILES)": "CC1(CO)C(O[C@@H]2O[C@H](C(=O)O)[C@@H](O)[C@H](O)[C@H]2O)CC[C@@]2(C)C1CC[C@]1(C)C2CC=C2[C@H]3CC(C)(C)[C@H](O)[C@@H](O)[C@]3(CO)[C@H](O)C[C@]21C (stereo partly drawn)", "assay": "enzyme activity, inhibitor, mass spectrometry", "system": "human, liver microsomes", "endpoint": "IC50", "result": "> 90 µg/mL"}
{"Structure (SMILES)": "Nc1nc(N)c2nc(CNc3ccc(C(=O)N4CCC(C(=O)O)CC4)cc3)cnc2n1", "assay": "enzyme activity, inhibitor, luciferase", "setting": "10 µM", "endpoint": "inhibition", "result": "-33.3%"}
{"Structure (SMILES)": "C=CC(=O)Nc1cc(Nc2nccc(Nc3cc(Cl)c(F)cc3C(C)(C)O)n2)c(OC)cc1N1CC[C@@H](N(C)C)C1", "assay": "enzyme activity, inhibitor", "system": "human, liver microsomes", "setting": "10 µM", "endpoint": "inhibition", "result": "< 20%"}
{"Structure (SMILES)": "COc1ccc(Oc2ccc(CNCc3cnc4nc(N)nc(N)c4n3)cc2)cc1", "assay": "enzyme activity, inhibitor, luciferase", "setting": "10 µM", "endpoint": "inhibition", "result": "-5.44%"}
{"Structure (SMILES)": "N[C@@H](COCc1ccccc1)C(=O)Nc1nc2ccc(OC(F)(F)F)cc2s1", "assay": "metabolic stability", "system": "human, liver microsomes", "setting": "1 µM, 0 h, pH 7.4", "endpoint": "compound remaining", "result": "100%"}
{"Structure (SMILES)": "COc1ccc(Oc2ccc(CN(Cc3ccccc3)Cc3cnc4nc(N)nc(N)c4n3)cc2)cc1", "assay": "enzyme activity, inhibitor, luciferase", "setting": "10 µM", "endpoint": "inhibition", "result": "-21.8%"}
{"Structure (SMILES)": "Cc1cccc(F)c1N1CCC(N2Cc3cn(CC(C)(F)F)nc3N(Cc3ccccc3C(F)(F)F)C2=O)CC1", "assay": "enzyme activity, inhibitor", "system": "human, liver microsomes", "endpoint": "IC50", "result": "> 10 µM"}
{"Structure (SMILES)": "N=C(N)NCc1ccc(NC(=O)C23CCC(C(=O)Nc4ccc(C5=CCN(C(=N)N)CC5)cc4)(CC2)CC3)cc1", "assay": "enzyme activity, inhibitor", "system": "liver microsomes", "setting": "10 µM", "endpoint": "inhibition", "result": "0%"}
{"Structure (SMILES)": "O=C(N[C@H](Cc1c[nH]c2ccccc12)C(=O)Nc1ccncc1)c1ccc(-c2cc(F)ccc2F)cc1F", "assay": "enzyme activity, inhibitor", "system": "human, liver microsomes", "setting": "1 µM", "endpoint": "inhibition", "result": "3%"}
